In article PMC2605181 (Nature chemical biology, 2008):
Entries after “also recorded” stand apart in the source; their conditions may differ.

Experiments:
[1] = molecular target: T1, MAGL (Mus musculus, UniProt O35678); test: Competitive ABPP; assay type: biochemical; settings: for inhibition of MAGL by competitive ABPP: 30 min
T1 sequence (O35678 1-303): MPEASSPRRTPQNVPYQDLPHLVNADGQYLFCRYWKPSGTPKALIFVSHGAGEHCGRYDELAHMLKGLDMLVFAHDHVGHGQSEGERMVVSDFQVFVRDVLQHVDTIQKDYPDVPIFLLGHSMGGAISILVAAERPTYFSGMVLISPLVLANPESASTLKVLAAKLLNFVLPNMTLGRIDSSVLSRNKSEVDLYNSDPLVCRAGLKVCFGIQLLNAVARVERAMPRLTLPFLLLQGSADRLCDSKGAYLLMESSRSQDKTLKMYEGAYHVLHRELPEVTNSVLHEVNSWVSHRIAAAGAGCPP

[2] = molecular target: T2, FAAH (Mus musculus, UniProt O08914); test: Competitive ABPP; assay type: biochemical; settings: for inhibition of FAAH by competitive ABPP: mouse brain membrane proteome, 30 min, Fig. 1b
T2 sequence (O08914 1-579): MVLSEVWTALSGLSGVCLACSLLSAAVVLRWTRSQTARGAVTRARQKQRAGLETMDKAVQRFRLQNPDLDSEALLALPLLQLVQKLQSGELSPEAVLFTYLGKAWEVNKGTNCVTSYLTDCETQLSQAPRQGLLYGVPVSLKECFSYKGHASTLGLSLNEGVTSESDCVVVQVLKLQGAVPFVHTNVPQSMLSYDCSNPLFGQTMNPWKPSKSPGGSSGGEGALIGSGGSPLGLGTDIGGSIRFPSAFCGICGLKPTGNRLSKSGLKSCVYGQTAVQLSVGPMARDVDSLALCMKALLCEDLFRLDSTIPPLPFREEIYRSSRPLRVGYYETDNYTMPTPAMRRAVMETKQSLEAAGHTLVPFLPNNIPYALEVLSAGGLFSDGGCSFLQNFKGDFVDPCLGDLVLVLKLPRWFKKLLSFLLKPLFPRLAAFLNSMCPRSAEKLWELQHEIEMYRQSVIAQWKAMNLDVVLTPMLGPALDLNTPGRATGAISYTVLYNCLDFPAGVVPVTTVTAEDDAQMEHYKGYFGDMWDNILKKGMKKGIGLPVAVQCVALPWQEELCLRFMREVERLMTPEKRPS
Procedure, shortened: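 Mouse brain membrane proteome (1 mg ml-1 in PBS) preincubated with test compound (1 nM to 10 μM) for 30 min at 37°C, then FP-rhodamine (2 μM final) for 30 min at room temperature, quenched, SDS-PAGE, in-gel fluorescence; DMSO control. kobs [I]-1: proteome with 0.01-15 μM for 10-40 min at 37°C, aliquots FP-rhodamine-labelled 2 min every 10 min; FAAH band density fit exponentially for pseudo-first-order constants.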

[3] = molecular target: T3, ABHD6 (Mus musculus, UniProt Q8R2Y0); test: Competitive ABPP; assay type: biochemical; settings: for inhibition of ABHD6 by competitive ABPP: mouse brain membrane proteome, 30 min, Fig. 1b
T3 sequence (Q8R2Y0 1-336): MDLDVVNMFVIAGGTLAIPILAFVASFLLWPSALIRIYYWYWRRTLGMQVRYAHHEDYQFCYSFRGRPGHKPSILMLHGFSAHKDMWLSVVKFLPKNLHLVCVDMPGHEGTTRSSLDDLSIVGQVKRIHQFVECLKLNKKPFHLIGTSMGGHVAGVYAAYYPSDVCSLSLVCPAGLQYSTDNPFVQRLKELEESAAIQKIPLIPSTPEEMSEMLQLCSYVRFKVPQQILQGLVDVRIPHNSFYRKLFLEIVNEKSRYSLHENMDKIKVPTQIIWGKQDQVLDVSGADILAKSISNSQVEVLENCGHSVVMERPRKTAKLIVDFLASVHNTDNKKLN
Procedure, shortened: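 Mouse brain membrane proteome at 1 mg ml-1 in PBS, preincubated with test compound (1 nM to 10 μM) for 30 min at 37°C, then FP-rhodamine (2 μM final) for 30 min at room temperature. Quenched in SDS loading buffer and boiled 5 min at 90°C. Run on SDS-PAGE with in-gel fluorescence scanning; DMSO-only proteome served as control.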

[4] = tested on: mice; test: Rectal temperature; assay type: in vivo, mouse
Procedure, shortened: (§1)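 Measured as part of the cannabinoid tetrad test in mice. Test compound was dissolved in 4:1 v/v PEG300:Tween80 by vortexing, sonication and gentle heating, and given i.p. at 4 μl g-1 body weight; vehicle-only group as control. Rimonabant, where used, was given in 18:1:1 v/v/v saline:ethanol:alkamuls-620.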

[5] = tested on: mice; test: Tail immersion test of acute thermal pain sensation; assay type: in vivo, mouse
Procedure, shortened: (§2)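 Test compound was given in 4:1 v/v PEG300:Tween80 at 4 μl g-1: i.p. for tail immersion and acetic acid stretching; p.o. in PEG300 for formalin phase 1 (40 mg kg-1). Rimonabant was given in 18:1:1 saline:ethanol:alkamuls-620. Vehicle and rimonabant-pretreated groups were compared; mean ± SEM, n = 6-14 mice per group.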

[6] = tested on: mice; test: Formalin test; assay type: in vivo, mouse
Procedure, shortened: as §2

[7] = tested on: mice; test: Acetic acid writhing; assay type: in vivo, mouse
Procedure, shortened: as §2

[8] = tested on: mice; test: Locomotor activity; assay type: in vivo, mouse
Procedure, shortened: as §1

[9] = cited from earlier work
[10] = tested on: MAGL; settings: cited from earlier work
[11] = tested on: brain levels of 2-AG, arachidonic acid, NAEs, MAGs; test: Measurement of brain lipids in treated mice; assay type: in vivo, mouse
[12] = molecular target: T2, FAAH; test: FAAH activity of brain membranes from treated mice; assay type: in vivo
Procedure, shortened: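 Male C57Bl/6J mice (6-8 weeks, 20-26 g) dosed i.p. in 4:1 v/v PEG300:Tween80, with vehicle-only controls. Killed by decapitation under isoflurane 0.5-24 h later; brain hemisected and flash frozen, one half used for membrane proteomes. FAAH activity measured by gel competitive ABPP, FP-biotin ABPP-MudPIT and LC-MS oleamide hydrolysis. Means ± SEM, n = 3-5 mice per group.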

[13] = tested on: interstitial brain levels of 2-AG and AEA; test: In vivo microdialysis, nucleus accumbens, neuronal depolarization; set-up: species or system mouse; settings: 10 mg kg^-1 i.p.
Procedure, shortened: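 Male C57Bl/6 mice received test compound at t = -60 min. Dialysate was sampled from nucleus accumbens. Depolarization was by perfusion with high potassium/calcium artificial CSF at t = 0-90 min. […] Mean ± SEM; n = 8 treated, 6 vehicle.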

[14] = tested on: brain serine hydrolases; test: Other brain serine hydrolase activities from treated mice; assay type: in vivo, mouse; settings: 16 mg kg^-1, 4 h
Procedure, shortened: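 Male C57Bl/6J mice (6-8 weeks, 20-26 g) given 16 mg kg-1 i.p. in 4:1 v/v PEG300:Tween80 or vehicle alone. At 4 h, killed by decapitation under isoflurane; brain half flash frozen for protein work. Brain membrane proteomes underwent competitive ABPP with the biotinylated FP probe, then MudPIT identification of serine hydrolase activities relative to vehicle. n = 3-5 mice per group.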

[15] = tested on: mice; test: Catalepsy bar test and overt behaviour; assay type: in vivo, mouse
Procedure, shortened: as §1

[16] = Time course of JZL184 in mouse brain; assay type: in vivo; settings: C57Bl/6J
[17] = tested on: CB1 receptors; test: CB1 receptor binding assay, cerebellar membranes; settings: JZL184 0.001-10 µM
[18] = molecular target: CB2 receptors (Homo sapiens, UniProt P34972); test: CB2 receptor binding assay, CB2 transfected CHO cell membranes; settings: JZL184 0.0005-5 µM
[19] = molecular target: T1, MAGL; test: MAGL activity of brain membranes from treated mice; assay type: in vivo; settings: 16 mg kg^-1 i.p., 4 h
[20] = mouse brain membrane proteome, Fig. 1b
[21] = rimonabant 3 mg kg^-1 pre-treatment
[22] = brain membrane proteome, FP-rhodamine labeling
[23] = 16 mg kg^-1 i.p., wild-type / CB1+/+ mice

CB2 receptors, sequence (P34972 whole entry): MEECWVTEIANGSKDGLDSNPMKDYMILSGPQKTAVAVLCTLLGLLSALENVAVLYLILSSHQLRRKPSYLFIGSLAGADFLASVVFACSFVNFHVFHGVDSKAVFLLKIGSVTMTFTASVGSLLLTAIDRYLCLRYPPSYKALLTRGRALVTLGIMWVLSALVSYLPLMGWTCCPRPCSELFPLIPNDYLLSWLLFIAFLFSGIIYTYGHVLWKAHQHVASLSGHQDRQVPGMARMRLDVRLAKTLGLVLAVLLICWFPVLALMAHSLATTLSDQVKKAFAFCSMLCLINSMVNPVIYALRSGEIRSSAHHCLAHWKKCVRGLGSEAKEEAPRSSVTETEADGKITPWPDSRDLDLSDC

In the case of COc1ccc(C(O)(c2ccc(OC)cc2)C2CCN(C(=O)Oc3ccc([N+](=O)[O-])cc3)CC2)cc1 [JZL175], the “selectivity for MAGL over FAAH and ABHD6 by competitive ABPP” value [1, 20] is reported as “exhibited selectivity for MAGL over both FAAH and ABHD6”.
For COc1ccc(C(c2ccc(OC)cc2)N2CCN(C(=O)Oc3ccc([N+](=O)[O-])cc3)CC2)cc1 [WWL162], the “inhibition of MAGL by competitive ABPP” value [1, 20] was “preserve potency”, the “inhibition of FAAH by competitive ABPP” value [2] was “greatly reducing activity for FAAH” and the “inhibition of ABHD6 by competitive ABPP” value [3] was “preserve potency”.
With Cc1c(C(=O)NN2CCCCC2)nn(-c2ccc(Cl)cc2Cl)c1-c1ccc(Cl)cc1 [rimonabant, reference compound] the “blockade of hypothermic effect of JZL184” value [4, 21] was “completely blocked”, the “blockade of JZL184 effect in tail immersion test” value [5, 21] was “blocked” and the “blockade of JZL184 effect in formalin test” value [6, 21] was “blocked”. The “blockade of JZL184 effect in acetic acid writhing test” value [7, 21] was “blocked”, the “effect of rimonabant on its own on movement” value ([8]; rimonabant 3 mg kg^-1) was “significant reductions in movement” and the “blockade of JZL184-induced immobility” value [8, 21] was “partial blockade”.
In the case of CCCCC/C=C\C/C=C\C/C=C\C/C=C\CCCCN1C(=O)C=CC1=O [NAM], the “potentiation of pharmacological effects of 2-AG in vivo” value [9] is given as “potentiate the pharmacological effects of 2-AG” and the “selectivity for MAGL over FAAH and other serine hydrolases” value [10] is given as “some selectivity”.
For CN(Cc1cccc(-c2ccncc2)c1)C(=O)Oc1ccc([N+](=O)[O-])cc1 [WWL98], the “inhibition of MAGL by competitive ABPP” value [1, 20] was “inhibited”, the “inhibition of FAAH by competitive ABPP” value [2] was “inhibited” and the “inhibition of ABHD6 by competitive ABPP” value [3] was “inhibited”.
In the case of NC(=O)c1cccc(-c2cccc(OC(=O)NC3CCCCC3)c2)c1 [URB597, reference compound], the “brain 2-AG or arachidonic acid levels” value ([11]; URB597 10 mg kg^-1 i.p.) is reported as “without altering”, the “brain anandamide and other NAEs” value ([11]; URB597 10 mg kg^-1 i.p.) is reported as “significant elevations” and the “brain FAAH activity” value ([12]; URB597 10 mg kg^-1 i.p.) is reported as “completely inhibited”.
For O=C(Oc1ccc([N+](=O)[O-])cc1)N1CCN(C(c2ccc(F)cc2)c2ccc(F)cc2)CC1 [WWL152], the “inhibition of MAGL by competitive ABPP” value [1, 20] was “preserve potency”, the “inhibition of FAAH by competitive ABPP” value [2] was “greatly reducing activity for FAAH” and the “inhibition of ABHD6 by competitive ABPP” value [3] was “preserve potency”.
For O=C(Oc1ccc([N+](=O)[O-])cc1)N1CCC(C(O)(c2ccc3c(c2)OCO3)c2ccc3c(c2)OCO3)CC1 [JZL184], the “blockade of MAGL activity by competitive ABPP” value ([1]; as low as 50 nM JZL184, 30 min preincubation) was “Near-complete blockade”, the “kobs [I]^-1 for MAGL” value [1, 22] was 4400 M⁻¹ s⁻¹ and the “hypothermia in CB1^-/- mice” value ([4]; 16 mg kg^-1 i.p., CB1^-/- mice) was “did not produce significant hypomotility, hypothermia, or analgesia”. For the same compound, the hypothermia [4, 23] was “significant hypothermia”, the “baseline interstitial levels of 2-AG (before depolarization)” value ([13]; 1 h prior to depolarization) was “did not observe changes” and the “interstitial brain levels of 2-AG following neuronal depolarization” value ([13]; nucleus accumbens) was “dramatically elevated”. For the same compound, the “interstitial brain levels of AEA” value ([13]; nucleus accumbens) was “did not affect; also recorded: no significant alteration”, the “elevation of brain 2-AG above control levels” value ([11]; 16 mg kg^-1 i.p., for at least 8 h) was 7-9 fold and the “elevation of brain 2-AG (summary statement)” value ([11]; administration to mice) was 8 fold. For the same compound, the “elevation of brain 2-AG levels above baseline” value ([11]; higher doses (up to 40 mg kg^-1 i.p.), 4 h) was 8-10 fold, the “period for which elevated brain 2-AG levels were maintained” value ([11]; single dose) was “at least 8 h” and the “concentration at which inhibition of FAAH is observed by competitive ABPP” value ([2]; 30 min preincubation) was 10 µM. The “kobs [I]^-1 for FAAH” value [2, 22] was 13 M⁻¹ s⁻¹, the “antinociception in tail immersion test” value ([5]; 16 mg kg^-1 i.p., 2 h, wild-type / CB1+/+ mice) was “significant analgesic activity; also recorded: antinociceptive effects” and the “effect on other brain serine hydrolases by ABPP-MudPIT” value [14] was “none of the other ∼40 brain serine hydrolases profiled by ABPP-MudPIT were significantly affected”. For the same compound, the “catalepsy in the bar test” value ([15]; 16 mg kg^-1 i.p.) was “did not, however, induce catalepsy; also recorded: did not develop catalepsy”, the “overt posture and appearance (spontaneous limb splaying)” value ([15]; JZL184-treated mice) was “appeared generally normal” and the “concentration at which inhibition of ABHD6 is observed by competitive ABPP” value ([3]; 30 min preincubation) was 10 µM. For the same compound, the “antinociception in formalin test, phase 1” value ([6]; 40 mg kg^-1 p.o.) was “antinociceptive effects”, the “antinociception in formalin test, phase 2” value ([6]; 40 mg kg^-1 p.o.) was “antinociceptive effects” and the “analgesic activity in formalin test” value ([6]; text: 16 mg kg^-1, 2 h) was “significant analgesic activity”. The “inhibition of brain FAAH by ABPP-MudPIT” value ([12]; 16 mg kg^-1, 4 h) was “partial inhibition”, the “brain FAAH blockade, maximum at any time point” value ([12]; 16 mg kg^-1 i.p., 0.5-24 h) was at most 70% and the half-life [16] was about 7 h. The “interaction with CB1 receptors (displacement of 3H-rimonabant)” value [17] was “did not interact”, the “interaction with CB2 receptors (radioligand displacement)” value [18] was “did not interact” and the “blockade of brain MAGL activity (competitive ABPP, ABPP-MudPIT)” value [19] was “near-complete blockade”. The “residual brain 2-AG hydrolysis activity” value [19] was 15 % of control, the “antinociception in acetic acid writhing test” value ([7]; 16 mg kg^-1, 2 h) was “significant analgesic activity; also recorded: antinociceptive effects” and the “hypomotility in CB1^-/- mice” value ([8]; 16 mg kg^-1 i.p., CB1^-/- mice) was “did not produce significant hypomotility, hypothermia, or analgesia”. The hypomotility [8, 23] was “hypomotility”.
